From PubChem BioAssay
Only some compounds are listed: those with a hit (about 4.9% of all), similar ones and a draw of the others.
STAT1 inh-1 – reduces IFN-gamma driven STAT1 reporter signal | NIH 3T3 STAT1-luciferase reporter, luminescence | AID 920 | inhibition, % at 5.5 µM | 200,000 tested, 0.35% active;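 active means inhibition above a set limit, the mean inhibition across all tested compounds plus 3 SD, cut at about 34% in these data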
STAT3 inh – STAT3 signaling inhibition | inhibition, % at 5.5 µM | U3A cells, IL-6 STAT3-luciferase reporter, luminescence; host cell line lacks STAT1 | 190,000 tested, 0.89% active;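 active means inhibition above the mean inhibition across all screened compounds plus 3 SD, cut at about 44% in these data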
STAT1 activator – STAT1 signaling activation; activation (% of control), % at 5.5 µM; AID 932; NIH 3T3 STAT1-luciferase reporter, IFN-gamma, luminescence; 100% = IFN-gamma alone, no compound; 200,000 tested, 2.6% active;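 active means activation above the screen-wide mean activation plus 3 SD, cut at about 130% in these data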
STAT3 act – activators of IL-6 induced STAT3 signaling. activation (% of control), % at 5.6 µM. AID 871. U3A cells, IL-6 STAT3-luciferase reporter, luminescence; 100% = signal with IL-6 EC80 alone. 190,000 tested, 0.91% active;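 active means activation above the screen-wide mean of compound activation plus 3 SD, cut at about 130% in these data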
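Material: STAT3-luciferase reporter U3A cells; Probe or stimulus: IL-6 (33 ng/mL); Incubation: compound pre-incubation 1 h before IL-6, then 6 h stimulation at 37 °C; Technique: luminescence from STAT3-driven luciferase reporter; Evaluation: % activation versus median of IL-6-stimulated wells; Controls: IL-6-only high control.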
FLuc act counter – firefly luciferase counter-screen for stimulation assays | ATPlite luciferase biochemical, luminescence, 10 min; 0 = ATP-free wells, 1 = DMSO control | activation factor at 10 µM | AID 1027 | 200,000 tested, under 10 active | P08659;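 active means luciferase activation factor, scaled between plate controls, of at least 2 with compound at 10 µM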
Target sequence (P08659 whole entry, looked up): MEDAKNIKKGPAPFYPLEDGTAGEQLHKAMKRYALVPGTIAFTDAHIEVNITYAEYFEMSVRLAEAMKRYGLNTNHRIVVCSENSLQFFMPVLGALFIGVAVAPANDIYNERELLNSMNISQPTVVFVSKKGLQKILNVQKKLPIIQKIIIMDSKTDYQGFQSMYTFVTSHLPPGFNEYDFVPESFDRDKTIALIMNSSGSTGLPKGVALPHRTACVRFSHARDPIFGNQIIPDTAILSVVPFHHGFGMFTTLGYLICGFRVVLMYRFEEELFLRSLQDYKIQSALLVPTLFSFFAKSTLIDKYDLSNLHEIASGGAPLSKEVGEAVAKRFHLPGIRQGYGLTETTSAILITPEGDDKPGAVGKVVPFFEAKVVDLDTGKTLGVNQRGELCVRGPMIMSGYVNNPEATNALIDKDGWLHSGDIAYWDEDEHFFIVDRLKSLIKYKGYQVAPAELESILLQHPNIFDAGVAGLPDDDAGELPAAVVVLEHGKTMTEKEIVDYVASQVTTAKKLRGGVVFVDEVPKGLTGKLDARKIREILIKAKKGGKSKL
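Assay system – cell-free luciferase reagent · Medium – PBS-based ATP solution · Dosing – test compounds dosed from 2 mM stocks in 100% DMSO · Timing – 10 min, room temperature · Technique – light output (luminescence) · Measure – luminescence gain marking luciferase activators · Controls – No-ATP low control, compound-free enzyme-plus-ATP high control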
FLuc inhib CS – counter-screen for luciferase assay inhibitors: firefly luciferase inhibition. P08659. ATPLite firefly luciferase biochemical luminescence, 10 min. inhibition, % at 10 µM. 200,000 tested, 1.5% active;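 active means inhibition above about 50% when tested at 10 µM, limit read from the data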
STAT1 inh-2 – confirmation of STAT1 signaling inhibitors; shares compounds with STAT1 inh-1; NIH 3T3 STAT1-luciferase reporter, IFN-gamma, luminescence; inhibition, % at 5.5 µM; 200 tested, 55% active; AID 1263;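 active means triplicate mean inhibition exceeding the hit cutoff computed for the primary STAT1 screen, cut at about 35% in these data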
NFkB inh – counter-screen for STAT1 inhibitors: NF-kappaB inhibition. shares compounds with STAT1 inh-1. HEK293T NF-kB luciferase reporter, TNF-alpha induced, luminescence. inhibition, % at 5.7 µM. 200 tested, 30% active;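 active means inhibition above the mean of solvent-only control wells plus 3 SD of those wells, cut at about 15% in these data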
STAT3 inh 2 – inhibits STAT3, counter-screen to STAT1 inhibitors | shares compounds with STAT1 inh-1 | 200 tested, 20% active | U3A cells, IL-6 STAT3 luciferase reporter, luminescence; cells lacking STAT1 | inhibition, % at 5.7 µM;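 active means inhibition above the mean of solvent-only control wells plus 3 SD, set per campaign, cut at about 25% in these data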
STAT1 activ conf – STAT1 activation, confirmation assay | shares compounds with STAT1 activator | NIH 3T3 STAT1-luciferase reporter, IFN-gamma potentiation, luminescence; 100% = IFN-gamma EC80 alone, no compound | activation (% of control), % at 5.7 µM | 1,200 tested, 97% active | AID 1262;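 active means activation above a set limit carried over from the earlier primary STAT1 screen, cut at about 140% in these data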
NFkB act STAT1ct – NF-kappaB activation in STAT1 activator counter-screen | shares compounds with STAT1 activator | HEK293T NF-kB luciferase reporter, TNF-alpha stimulated, luminescence; 100% = TNF-alpha with vehicle only | activation (% of control), % at 5.7 µM | 1,200 tested, 43% active;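 active means activation above the mean of solvent-only control wells plus 3 SD, set per campaign, cut at about 130% in these data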;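 further: TNF-alpha given at a submaximal dose yielding about 80% of full reporter signal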
STAT3 act STAT1c – activates human STAT3, counter-screen to STAT1 activators | shares compounds with STAT1 activator | U3A cells STAT3-luciferase reporter, IL-6, luminescence; cells lack STAT1; 100 = IL-6 alone, no compound effect | activation (% of control), % at 5.7 µM | 1,200 tested, 46% active | AID 1316;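 active means activation above the solvent-only control well mean plus 3 SD, set per plate batch, cut at about 110% in these data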;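 further: higher means more STAT3 reporter activation so hits are non-selective activators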
A number is an active result.

Screening CCOC(=O)C1CCN(CC(=O)Nc2c(C(=O)OC)[nH]c3ccc(Cl)cc23)CC1 returned STAT1 inh-1 37, STAT3 inh inactive, STAT1 activator inactive, STAT3 act inactive, FLuc act counter inactive, FLuc inhib CS inactive, STAT1 inh-2 inactive, NFkB inh inactive and STAT3 inh 2 29.
`O=C(NNC(=O)c1cccc(S(=O)(=O)N2CCc3ccccc32)c1)c1ccccc1` gave STAT1 inh-1 35, STAT3 inh inactive, STAT1 activator inactive, STAT3 act inactive, FLuc act counter inactive, FLuc inhib CS inactive, STAT1 inh-2 36, NFkB inh inactive and STAT3 inh 2 inactive.
`Cc1ccc2nc(-c3ccc(NC(=O)CSc4ccccc4)cc3)[nH]c2c1` gave STAT1 inh-1 inactive, STAT3 inh inactive, STAT1 activator 163, STAT3 act inactive, FLuc act counter inactive, FLuc inhib CS inactive, STAT1 activ conf 198, NFkB act STAT1ct inactive and STAT3 act STAT1c inactive.
`CC(C)Cn1c(N)c(C(=O)CSc2nc3ccccc3n2C)c(=O)n(C)c1=O` gave STAT1 inh-1 inactive, STAT3 inh inactive, STAT1 activator inactive, STAT3 act inactive, FLuc act counter inactive and FLuc inhib CS inactive.
`COc1ccc2c(c1)NC(=O)CC(c1ccccc1)=N2` gave STAT1 inh-1 inactive, STAT3 inh inactive, STAT1 activator inactive, STAT3 act inactive, FLuc act counter inactive and FLuc inhib CS inactive.
COc1cccc(C(=O)Nc2cc3c(cc2Cl)OCCCO3)c1 was read as STAT1 inh-1 inactive, STAT3 inh inactive, STAT1 activator 160, STAT3 act inactive, FLuc act counter inactive, FLuc inhib CS 65, STAT1 activ conf 175, NFkB act STAT1ct inactive and STAT3 act STAT1c inactive.
COc1ccc(OC)c(-c2csc(NC(=O)CSc3ccc([N+](=O)[O-])cc3)n2)c1 was read as STAT1 inh-1 inactive, STAT3 inh inactive, STAT1 activator inactive, STAT3 act inactive, FLuc act counter inactive and FLuc inhib CS inactive.
Cc1cccc(N(Cc2ccccc2)C(=O)CCl)c1 was read as STAT1 inh-1 35, STAT3 inh inactive, STAT1 activator inactive, STAT3 act inactive, FLuc act counter inactive, FLuc inhib CS inactive, STAT1 inh-2 inactive, NFkB inh inactive and STAT3 inh 2 29.
Screening O=C(c1ccco1)N1CCN(c2ncnc3c2[nH]c2ccccc23)CC1 returned STAT1 inh-1 44, STAT3 inh inactive, STAT1 activator inactive, STAT3 act inactive, FLuc act counter inactive, FLuc inhib CS inactive, STAT1 inh-2 47, NFkB inh inactive and STAT3 inh 2 inactive.
For COc1ccc(C2NC(=O)NC(c3ccccc3)=C2c2nc3ccccc3s2)cc1 (stereo not given) the results were STAT1 inh-1 inactive, STAT3 inh inactive, STAT1 activator inactive, STAT3 act inactive, FLuc act counter inactive and FLuc inhib CS inactive.
Screening COc1cc(/C=C/C(=O)OCC(=O)NC(=O)NC(C)C)cc(S(=O)(=O)N2CCc3ccccc32)c1OC returned STAT1 inh-1 59, STAT3 inh inactive, STAT1 activator inactive, STAT3 act inactive, FLuc act counter inactive, FLuc inhib CS inactive, STAT1 inh-2 46, NFkB inh 18 and STAT3 inh 2 inactive.
For COC(=O)C1CC(=O)c2ccsc2C1 (stereo not given) the results were STAT1 inh-1 inactive, STAT3 inh inactive, STAT1 activator inactive, STAT3 act inactive, FLuc act counter inactive and FLuc inhib CS inactive.
Screening COc1cccc(CNc2ncnc3cc(Cl)ccc23)c1 returned STAT1 inh-1 41, STAT3 inh inactive, STAT1 activator inactive, STAT3 act inactive, FLuc act counter inactive, FLuc inhib CS inactive, STAT1 inh-2 inactive, NFkB inh inactive and STAT3 inh 2 inactive.
Screening COc1ccccc1Cc1nc(-c2ccncc2)no1 returned STAT1 inh-1 inactive, STAT3 inh inactive, STAT1 activator inactive, STAT3 act inactive, FLuc act counter inactive and FLuc inhib CS inactive.
COc1ccc(NC(=O)C2CCN(c3cc(-c4ccccc4)nc4ncnn34)CC2)cc1OC was read as STAT1 inh-1 42, STAT3 inh inactive, STAT1 activator inactive, STAT3 act inactive, FLuc act counter inactive, FLuc inhib CS inactive, STAT1 inh-2 53, NFkB inh 19 and STAT3 inh 2 36.
Screening Cc1ccc(C(=O)Nc2cccc(-c3cnc4ccccc4n3)c2)cc1 returned STAT1 inh-1 inactive, STAT3 inh inactive, STAT1 activator inactive, STAT3 act inactive, FLuc act counter inactive and FLuc inhib CS inactive.
O=C(c1ccco1)N1CCN(c2ncnc3c2[nH]c2ccc(Br)cc23)CC1 was read as STAT1 inh-1 37, STAT3 inh inactive, STAT1 activator inactive, STAT3 act inactive, FLuc act counter inactive, FLuc inhib CS inactive, STAT1 inh-2 37, NFkB inh inactive and STAT3 inh 2 inactive.
For O=C(O)CSc1nnc(NC(=O)c2ccc3c(c2)OCO3)s1 the results were STAT1 inh-1 38, STAT3 inh inactive, STAT1 activator inactive, STAT3 act inactive, FLuc act counter inactive, FLuc inhib CS 91, STAT1 inh-2 inactive, NFkB inh 20 and STAT3 inh 2 inactive.
For CCOc1ccc(N(CC(=O)Nc2ccccc2C(=O)NC(C)CC)S(C)(=O)=O)cc1 (stereo not given) the results were STAT1 inh-1 inactive, STAT3 inh inactive, STAT1 activator inactive, STAT3 act inactive, FLuc act counter inactive and FLuc inhib CS inactive.
For Cc1cccc(NC(=O)COC(=O)Cc2cccc(C(F)(F)F)c2)c1C the results were STAT1 inh-1 inactive, STAT3 inh inactive, STAT1 activator inactive, STAT3 act inactive, FLuc act counter inactive and FLuc inhib CS inactive.
